PRMT1 FP inh: inhibitors of human PRMT1; inhibition, % at 2.79 µM; Q99873; 370,000 compounds, 1.3% hits; recombinant PRMT1, activity-based probe fluorescence polarization;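 active = inhibition above about 21% made by adding two undisclosed values, limit read from the data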
Target sequence (Q99873 whole entry, looked up): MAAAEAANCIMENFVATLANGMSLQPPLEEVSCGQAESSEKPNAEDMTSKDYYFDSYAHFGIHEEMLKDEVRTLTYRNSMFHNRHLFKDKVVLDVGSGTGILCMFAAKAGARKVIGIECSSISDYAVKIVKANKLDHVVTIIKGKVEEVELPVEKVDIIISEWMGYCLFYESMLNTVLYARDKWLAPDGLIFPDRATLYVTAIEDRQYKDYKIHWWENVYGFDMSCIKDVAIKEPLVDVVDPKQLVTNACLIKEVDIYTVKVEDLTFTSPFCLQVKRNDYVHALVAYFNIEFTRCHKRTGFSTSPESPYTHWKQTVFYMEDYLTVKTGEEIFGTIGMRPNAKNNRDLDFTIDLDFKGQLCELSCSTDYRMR
TCR CD3 inh: inhibitors of human TCR-CD3 interaction; TAMRA-labeled TCR probe fluorescence, biochemical; inhibition, % at 9.4 µM; 360,000 compounds, 0.37% hits; AID 651800; in the data active = inhibition above about 19%;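 note: recombinant mutant TCR 2C K166C tagged with TAMRA read by polarization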
mABHD4 FP: inhibitors of mouse ABHD4. Q8VD66. purified mABHD4, FP-Rh probe fluorescence polarization. inhibition, % at 8.92 µM. 370,000 compounds, 0.54% hits;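 active = inhibition exceeding the mean over every tested compound plus 3 SD, cut at about 30% in these data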
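assay system = mABHD4 protein | compound dosing = single nominal dose of 8.92 µM, 0.89% DMSO final | read-out basis = percent inhibition of probe binding, normalized to plate controls | schedule = Enzyme–compound pre-incubation 45 min, then probe 60 min, both 25 °C | detection = fluorescence polarization, excitation 525 nm, emission 598 nm, BODIPY TMR filters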
HTRA1 inh: HTRA1 (human) protease inhibition. Q92743. inhibition, % at 5.96 µM. AID 504803. 340,000 compounds, 0.5% hits. recombinant HTRA1, FP-rhodamine activity-based probe, fluorescence polarization; in the data active = inhibition above about 36%
SIAE inh: inhibitors of human sialic acid acetylesterase SIAE | Q9HAT2 | inhibition, % at 9.66 µM | 370,000 compounds, 0.69% hits | AID 1053197 | SIAE FP-Rh probe binding, fluorescence polarization;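 active = inhibition above a cutoff: mean of compounds within the control limits plus 3 SD of those, cut at about 17% in these data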
SIAE confirm: human SIAE inhibition, confirmation; shares compounds with SIAE inh; SIAE FP-Rh activity-based probe, fluorescence polarization; inhibition, % at 9.66 µM; 2,300 compounds, 13% hits;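 active = mean inhibition of the replicates above the hit cutoff set in the primary screen, cut at about 17% in these data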;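 note: inhibitors lower polarization as more probe stays unbound to SIAE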
Large screens that a line does not name were inactive (follow-up assays come after a bar, where shown). Hits are enriched below; roughly 2.7% of the tested compounds scored in any of these assays.

Cc1cc(C)cc(NC(=S)NCc2ccc3[nH]c4c(c3c2)CCCC4)c1	SIAE inh 17 | SIAE confirm inactive
O=C(Cc1cn(Cc2ccccc2)c2ccccc12)Nc1ccc(Nc2cccnc2)c(Br)c1	SIAE inh 18 (no result: HTRA1 inh) | SIAE confirm inactive
COCCNC(=O)C(c1ccc(F)cc1)N(Cc1ccccc1)C(=O)CCC(=O)Nc1ccccn1 (stereo not given)	none
COc1ccccc1NC(=O)CSC1=NC(=O)C(Cc2ccccc2)C(=O)N1 (stereo not given)	none
COc1ccc(CN2C(=O)c3ccccc3C2=O)cc1C(=O)N(C)CC(=O)Nc1ccc(F)cc1	none
O=C(NCCc1ccc2c(c1)OCO2)Oc1ccccc1	none (no result: HTRA1 inh)
CCOc1ccc(/C=N/NC(=O)c2cc3c(OC)cc(OC)cc3[nH]2)cc1OC	SIAE inh 43 | SIAE confirm inactive
O=S(=O)(NCc1ccco1)c1ccccc1Br	SIAE inh 20 | SIAE confirm inactive
O=C1C=C(Nc2ccc(F)cc2)c2ccccc2C1=O	none
CCOC(=O)[C@]12CCC=C1N(CCC1=CCCCC1)C(=O)[C@H](CC(=O)N1CCCC1)C2	none (no result: HTRA1 inh)
COC(=O)C1=C(C)N(Cc2cccc(C(F)(F)F)c2)C(=NCC2CC2)NC1c1cccc(Cl)c1 (stereo not given)	none (no result: HTRA1 inh)
O=[N+]([O-])c1ccc(N/N=C/c2ccccc2O)cc1	SIAE inh 40 | SIAE confirm inactive
COC1=CC(=O)CC(C)C12Oc1cc(OC)cc(OC)c1C2=O (stereo not given)	none
C/C(=C\C(=O)c1ccccc1)Nc1ccc(Br)c(Cl)c1	SIAE inh 18 | SIAE confirm inactive
O=C1[C@@H]2Cc3c([nH]c4ccccc34)CN2C(=O)CN1CCCO	SIAE inh 18 | SIAE confirm inactive
CCOC(=O)c1[nH]c(C)c(C(=O)C(C)C)c1C	none
CCOc1cc(NCc2ccccc2)c2ncn(C(C)C)c2c1	none
COc1ccc2[nH]c(O)c(N=O)c2c1	SIAE inh 26 | SIAE confirm 23
O=C(NCc1ccccc1)[C@H]1CCCN1C(=O)[C@H]1CCCN1C(=O)c1ccc(F)c(F)c1	SIAE inh 18 (no result: HTRA1 inh) | SIAE confirm inactive
COC(=O)[C@@H](NC(=O)NCc1ccc(F)cc1)C(C)C	none
Cc1ccc(NS(=O)(=O)c2ccccc2Cl)c2c1CC(C)(C)O2	none
COCCNc1nc(NCc2cccc(OC)c2)c2sc(-c3ccccc3)cc2n1	SIAE inh 34 (no result: HTRA1 inh) | SIAE confirm 31
Cn1c(SCC(=O)c2ccc3c(c2)OCO3)nnc1-c1ccccn1	SIAE inh 25 | SIAE confirm inactive
C=CCn1c(=O)/c(=C/c2ccc(Cl)cc2)s/c1=C(\C#N)c1nnc2n1CCCCC2	none
O=C(CC(=O)NN=Cc1ccc2c(c1)CCC2)NN=Cc1ccc2c(c1)CCC2	none
COc1cccc(-c2nc(NCc3ccccc3)c3ccccc3n2)c1O	none
COCc1cc(N2CCNC[C@@H]2C)ccc1N1CCN(Cc2ccccc2)[C@H](C)C1	SIAE inh 17.3 (no result: HTRA1 inh) | SIAE confirm inactive
NS(=O)(=O)c1ccc(CNS(=O)(=O)c2cccc3nonc23)cc1	none (no result: HTRA1 inh)
CC1(c2ccccc2)NC(=O)N(CC(=O)Nc2ccc(N3CCOCC3)cc2N2CCOCC2)C1=O (stereo not given)	none
CCOC(=O)c1ccc(S(=O)(=O)NCC(c2ccc(N(C)C)cc2)c2c[nH]c3ccccc23)cc1 (stereo not given)	SIAE inh 23.2 | SIAE confirm inactive
O=C(CCC(=O)c1cccs1)NNC(=O)c1ccc(Cl)cc1	none
O=[N+]([O-])c1cccc(CN2CCN(c3cccc4[nH]ccc34)CC2)c1	SIAE inh 20 | SIAE confirm inactive
CCCOc1nccc2c1n(C)c(=O)n2C	none (no result: TCR CD3 inh, HTRA1 inh)
Cc1cccc(CNC(=O)c2cc(S(=O)(=O)N3CCOCC3)cn2C)c1	none
Cc1noc(C)c1NC(=O)N(C)C[C@H]1OCc2cnnn2CCCC(=O)N([C@H](C)CO)C[C@H]1C	none (no result: HTRA1 inh)
O=C(NCCc1ccc(F)cc1)c1cc2ccccn2n1	none (no result: TCR CD3 inh, HTRA1 inh)
Cc1c(C(=O)N2CCN(c3ccccn3)CC2)cccc1[N+](=O)[O-]	SIAE inh 18 | SIAE confirm inactive
COc1cccc(/C=N/Nc2nc3ccccc3[nH]2)c1O	SIAE inh 17 | SIAE confirm inactive
Cc1cc(N/N=C/c2c(O)ccc3ccccc23)nc(-c2ccccc2O)n1	SIAE inh 20.6 | SIAE confirm inactive
Cc1c(C2(O)CCCCC2)[nH]c2ccc(C#N)cc12	SIAE inh 17.9 | SIAE confirm inactive
CCn1nc(NS(=O)(=O)c2ccc(NC(C)=O)cc2)c2cc3cccc(C)c3nc21	SIAE inh 18 | SIAE confirm inactive
S=C(NCCCCN(Cc1ccc(Cl)cc1)c1ccc(Br)cn1)NCCCc1cnc[nH]1	SIAE inh 24 (no result: HTRA1 inh) | SIAE confirm 28
COc1cc(-c2nnc(CSc3nnc(Nc4ccc(Oc5ccccc5)cc4)s3)o2)cc(OC)c1OC	SIAE inh 19 | SIAE confirm inactive
C[C@]1(C(=O)NCCN2CCOCC2)C=C[C@@H](Cc2ccccc2)N1C(=O)c1ccccc1	SIAE inh 20.8 | SIAE confirm inactive
CCOC(=O)C1=C(C)N(c2ccc(OC)cc2)C(=O)/C1=C\c1cccs1	none
O=C(NCc1ccc(F)cc1)c1ccccc1OCc1ccccc1	none
Nc1[nH]c(C(=O)c2ccc(Br)cc2)c(-c2ccc(Cl)cc2)c1C(=O)NCCc1c[nH]c2ccccc12	none (no result: HTRA1 inh)
CCNC(=S)NNC(=O)c1cc(-c2cccc(OC)c2)nc2ccccc12	SIAE inh 22 | SIAE confirm inactive
Cc1ccc(-n2nc3ccc(NC(=S)NC(=O)/C=C/c4ccco4)cc3n2)cc1	none
COc1ccc(CCNC(=O)CN(C)S(=O)(=O)c2cccs2)cc1	none
CC1CN(S(=O)(=O)c2cccc(C(=O)N(Cc3nnc(-c4ccccc4Cl)o3)C3CC3)c2)CC(C)O1 (stereo not given)	SIAE inh 17 | SIAE confirm inactive
Cc1cn([C@H]2C[C@H](O)[C@@H](/C=C/C(=O)NCc3ccc4c(c3)OCO4)O2)c(=O)[nH]c1=O	none (no result: HTRA1 inh)
CN(C)S(=O)(=O)c1cccc(C(=O)NC2CCSc3ccccc32)c1 (stereo not given)	SIAE inh 25 | SIAE confirm inactive
C[C@@H](c1ccccc1)N1C[C@@H](COCc2ccccc2)Oc2cc(N3CC[C@@H](N(C)C)C3)ccc2S1(=O)=O	SIAE inh 18 (no result: HTRA1 inh) | SIAE confirm inactive
O=C1C=C(c2ccccc2)C[C@@H](c2ccc(Cl)cc2)C1	SIAE inh 25.7 | SIAE confirm inactive
O=C(c1nc2ccccn2c1CNCCCn1cccn1)N1CCCC1	none
O=C(Nc1cccc(S(=O)(=O)NC2=NCCCCC2)c1)c1cc(-c2ccccc2)nc2ccccc12	none
CN(C)CCN(Cc1ccc(Cl)cc1)c1ccccn1	none
C=CCOc1ccc(/C=N/NC(=O)c2cc3c(OC)cc(OC)cc3[nH]2)cc1	SIAE inh 27 | SIAE confirm inactive
c1ccc2c(c1)CCN(c1nc3ccccc3n3cnnc13)C2	SIAE inh 18 | SIAE confirm inactive
